Screens (PubChem BioAssay)
Shown are actives, neighbours in structure and some others; about 2.9% of the full set was active somewhere.
TRPC4 act – activators of mouse TRPC4 channel | 310,000 compounds, 0.49% hits | B-score at 10 µM | Q9QUQ5 | HEK293 TRPC4beta/mu-opioid, Fluo4 calcium fluorescence; active compounds read high;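 active means B-score above 5 SD of library B-scores, and initial fluorescence ratio not above library mean plus 5 SD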;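 further: positive B-score marks a calcium rise read as TRPC4 activation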
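Technique: kinetic Fluo4 calcium fluorescence; Test system: TRPC4beta and mu-opioid receptor HEK293 stable cells; Measure: B-scored integrated calcium fluorescence ratio; Benchmarks: low control buffer alone, high control maximal DAMGO; Schedule: 45 min room-temperature Fluo4 loading, 110 s read.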
TRPC6 act – activates the mouse TRPC6 cation channel. Q61143. HEK293-TRPC6 membrane potential dye fluorescence; active compounds read high. B-score at 10 µM. 310,000 compounds, 0.13% hits. AID 2550;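 active means B-score of the integrated fluorescence ratio above library mean plus 3 SD, and starting fluorescence ratio within library mean plus 5 SD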;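 further: higher score means more depolarization so channel activation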
Target sequence (Q61143 whole entry, looked up): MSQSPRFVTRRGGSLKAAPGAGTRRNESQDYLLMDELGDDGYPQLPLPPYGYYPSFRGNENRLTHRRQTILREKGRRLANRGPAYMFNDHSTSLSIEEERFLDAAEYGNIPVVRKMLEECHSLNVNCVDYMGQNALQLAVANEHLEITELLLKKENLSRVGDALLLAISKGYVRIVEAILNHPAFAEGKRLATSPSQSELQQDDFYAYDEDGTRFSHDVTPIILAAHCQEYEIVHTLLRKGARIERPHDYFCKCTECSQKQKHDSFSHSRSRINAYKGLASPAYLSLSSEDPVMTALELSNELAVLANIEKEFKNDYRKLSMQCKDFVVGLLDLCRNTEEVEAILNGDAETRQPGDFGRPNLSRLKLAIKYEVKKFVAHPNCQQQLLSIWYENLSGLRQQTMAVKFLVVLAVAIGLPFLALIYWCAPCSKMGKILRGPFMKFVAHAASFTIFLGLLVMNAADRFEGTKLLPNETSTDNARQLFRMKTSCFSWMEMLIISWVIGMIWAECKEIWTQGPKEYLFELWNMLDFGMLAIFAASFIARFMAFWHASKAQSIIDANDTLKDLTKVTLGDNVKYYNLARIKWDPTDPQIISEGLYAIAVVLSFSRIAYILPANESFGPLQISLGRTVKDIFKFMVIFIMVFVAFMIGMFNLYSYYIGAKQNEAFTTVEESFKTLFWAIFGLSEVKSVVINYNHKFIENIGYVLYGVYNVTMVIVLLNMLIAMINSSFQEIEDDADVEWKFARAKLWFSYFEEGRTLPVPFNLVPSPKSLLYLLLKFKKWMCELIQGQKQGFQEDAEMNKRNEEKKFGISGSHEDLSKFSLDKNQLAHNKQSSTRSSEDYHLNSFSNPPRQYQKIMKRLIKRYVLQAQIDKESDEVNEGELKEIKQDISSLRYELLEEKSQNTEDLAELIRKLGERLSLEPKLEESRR
TRPC6 inh – blocks the mouse TRPC6 cation channel. Q61143. AID 2553. HEK293-TRPC6, membrane potential dye, ACh-evoked depolarization; active compounds read low. B-score at 10 µM. 310,000 compounds, 1.1% hits;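 active means B-score under library mean minus 3 SD, initial fluorescence not abnormally high, positive integrated signal ratio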;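 further: B-score derived from integrated fluorescence ratio over the kinetic read; more negative B-score means stronger inhibition of depolarization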
TRPC4 potent – allosterically enhances the mouse TRPC4 cation channel | 310,000 compounds, 0.42% hits | HEK293 TRPC4beta/mu-opioid, DAMGO EC20, Fluo-4 Ca2+ flux; active compounds read high | B-score at 10 µM | AID 2227 | Q9QUQ5;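 active means B-score of calcium response area above 5 SD of library B-scores, with initial fluorescence ratio within 5 SD of library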
TRPC4 inh – TRPC4 (mouse) channel inhibition; Q9QUQ5; HEK293 TRPC4beta/mu-opioid, DAMGO-evoked Fluo4 calcium flux; active compounds read low; B-score at 10 µM; 300,000 compounds, 0.39% hits; AID 2247;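 active means B-score over 3 SD under the library average, no early fluorescence shift, positive overall ratio signal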
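Assay system: Stable TRPC4beta/mu-opioid receptor HEK293 cells | Reagent: DAMGO in two steps, submaximal then maximal | Compound dosing: Single concentration per test compound | Signal: Fluo4 Ca2+ flux fluorescence | Evaluation: Per-well B score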
Kir21 inh – inhibitors of mouse Kir2.1 inward-rectifier potassium channel. P35561. HEK293-Kir2.1, FluxOR thallium flux fluorescence; active compounds read low. B-score at 10 µM. 310,000 compounds, 0.85% hits. AID 1672;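 active means fluorescence ratio B-score at or below minus 3 SD of library scores, with starting-brightness B-score within 2 SD, cut at about -4.2 in these data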;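 further: channel flux triggered by added potassium and thallium sulfate stimulus; B-score of peak minus minimum fluorescence over baseline after thallium stimulus; more negative B-score means stronger Kir2.1 block with less thallium influx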
TRPC4 spec 2 – mouse TRPC4 off-target activity of TRPC6 inhibitors, second screen | shares compounds with TRPC6 inh | HEK293 TRPC4/MOR, membrane potential dye fluorescence; channel activated by saturating DAMGO dose | inhibition, % at 10 µM | 920 compounds, 42% hits;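 active means compounds whose fluorescence signal differed from control wells by over 3 SD, either direction, in both duplicate plates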
TRPC4 spec – tests whether TRPC6 inhibitors also affect mouse TRPC4; shares compounds with TRPC6 inh; HEK293 TRPC4/mu-opioid, membrane potential fluorescence; activity change, negative = inhibition, % at 10 µM; 920 compounds, 61% hits; AID 2777;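 active means rise or fall in signal beyond 3 SD of buffer-only wells in both replicate plates, either sign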;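 further: integrated kinetic ratio of fluorescence range over baseline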
HEK293 MPD ctr 2-1 – second counter-screen for TRPC6 inhibitors: parental HEK293 cells; parental HEK293 membrane potential dye fluorescence; maximal acetylcholine challenge after compound addition; AID 2779; signal change vs control, % at 10 µM; 920 compounds, 31% hits; shares compounds with TRPC6 inh;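 active means membrane potential signal moving either way by over 3 SD of the maximum-effect control, in both duplicate plates, meaning non-specific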
HEK293 MPD ctr-1 – checks TRPC6 inhibitor effects in parental HEK293 cells | shares compounds with TRPC6 inh | parental HEK293 membrane potential dye fluorescence | membrane potential signal change, % at 10 µM | 920 compounds, 60% hits | AID 2780;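 active means membrane potential signal shifting up or down by more than 3 SD of buffer-only wells, on both duplicate plates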
HEK293 MPD ctr-2 – parental HEK293 nonspecific activity of TRPC6 modulators. AID 488924. membrane potential signal change, % at 10 µM. shares compounds with TRPC6 inh. 2,400 compounds, 51% hits. membrane potential dye fluorescence;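 active means membrane potential signal moves up or down beyond 5 SD from buffer-only wells, on both duplicate plates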
HEK293 MPD ctr 2-2 – second check of TRPC6 modulator effects in parental HEK293 cells. inhibition, % at 10 µM. membrane potential dye fluorescence; after compound, maximal acetylcholine stimulation. shares compounds with TRPC6 inh. 2,400 compounds, 14% hits;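 active means membrane potential signal drops by more than 5 SD from the mean control signal, in both duplicate plates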
TRPC4 ctr mod – tests whether TRPC6 modulators also affect mouse TRPC4 | shares compounds with TRPC6 inh | HEK293 TRPC4/mu-opioid, membrane potential fluorescence | percent change from control (negative = decrease, positive = increase), % at 10 µM | 2,400 compounds, 69% hits | AID 488927;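 active means membrane potential signal moved up or down beyond 5 SD of buffer control wells, in both duplicate plates, actives on both sides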
TRPC4 ctr inh 2 – second selectivity test of TRPC6 modulators against mouse TRPC4; shares compounds with TRPC6 inh; HEK293 TRPC4/mu-opioid, membrane potential dye fluorescence; stimulated with maximal-effect DAMGO; inhibition, % at 10 µM; 2,400 compounds, 55% hits; AID 488928;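 active means drop in membrane potential signal beyond 5 SD of the control wells in both duplicate plates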;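 further: TRPC4 counter screen for TRPC6 hits run under conditions tuned for TRPC6 not TRPC4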
TRPC6 inh conf – confirmation of mouse TRPC6 inhibitors; shares compounds with TRPC6 inh; HEK293-TRPC6, membrane potential dye, ACh-evoked depolarization; inhibition, % at 10 µM; 3,300 compounds, 43% hits;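 active means fluorescence ratio falls more than 5 SD below the full-stimulation control mean, in both duplicate runs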;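 further: integrated fluorescence ratio of peak minus minimum over baseline after agonist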
TRPC6 act conf – confirmation of mouse TRPC6 activators. shares compounds with TRPC6 inh. HEK293-TRPC6 membrane potential dye fluorescence, FDSS. activation, % at 10 µM. AID 488961. 2,800 compounds, 11% hits;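 active means ratio signal rise beyond 5 SD above unstimulated control wells' mean, seen in both duplicate runs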
Each line names hits and unclear results; the compound was inactive in the other large screens (follow-up assays come after a bar, where shown).

N#Cc1cccc(C(c2nnnn2CCc2ccccc2)N2CCN(C3CCCCC3)CC2)c1 (stereo unspecified)	TRPC6 inh -5.04 | HEK293 MPD ctr-2 inactive | HEK293 MPD ctr 2-2 inactive | TRPC4 ctr mod inactive | TRPC4 ctr inh 2 70.5% | TRPC6 inh conf 54.0% | TRPC6 act conf inactive
CC(C)Oc1ccccc1OCCN(C)C	none
COc1ccc(-c2cn3cc([N+](=O)[O-])ccc3n2)cc1OC	TRPC6 inh -5.05 | HEK293 MPD ctr-2 -111.0% | HEK293 MPD ctr 2-2 inactive | TRPC4 ctr mod -22.0% | TRPC4 ctr inh 2 30.0% | TRPC6 inh conf inactive | TRPC6 act conf inactive
CC(C)n1c(C(F)(F)F)nc2cc(C(=O)N3CCCCC3)ccc21	none
CCCN1C2CCCC1CC(NC(=O)Nc1ccc(C(C)C)cc1)C2 (stereo unspecified)	none
COc1ccc(C(=O)C2CCCN(Cc3cccn3-c3ccccn3)C2)cc1F (stereo unspecified)	TRPC6 inh -11.8 | TRPC4 spec 2 15.5% | TRPC4 spec inactive | HEK293 MPD ctr 2-1 21.0% | HEK293 MPD ctr-1 -0.1% | TRPC6 inh conf 106.9% | TRPC6 act conf inactive
CC(C)(C)C#CCn1c(/C=[N+](\[O-])C2CCCCC2)nc2ccccc21	none
OC(C#CCN1CCCCCC1)(c1ccccc1)c1cccnc1 (stereo unspecified)	TRPC6 inh -7.3 | TRPC4 spec 2 inactive | TRPC4 spec 3.4% | HEK293 MPD ctr 2-1 8.5% | HEK293 MPD ctr-1 4.8% | TRPC6 inh conf 63%
COc1ccccc1OCC(=O)NCC(C)NC(=O)COc1ccccc1OC (stereo unspecified)	none
CCCCCCn1cc(C(=O)OCC)c(=O)c2cc(F)c(F)cc21	TRPC6 inh -5.07, TRPC4 inh -6 | HEK293 MPD ctr-2 inactive | HEK293 MPD ctr 2-2 inactive | TRPC4 ctr mod inactive | TRPC4 ctr inh 2 45.5% | TRPC6 inh conf inactive | TRPC6 act conf inactive
CC(C)C(NC(=O)/C=C/c1ccc(F)cc1)C(C)C	TRPC6 inh -6.92 | TRPC4 spec 2 inactive | TRPC4 spec inactive | HEK293 MPD ctr 2-1 inactive | HEK293 MPD ctr-1 inactive | TRPC6 inh conf inactive | TRPC6 act conf inactive
CCN1CCN(c2cc(C)c3cc(NC(=O)c4cncc(Br)c4)ccc3n2)CC1	TRPC6 inh -11.1 | TRPC4 spec 2 inactive | TRPC4 spec -17.2% | HEK293 MPD ctr 2-1 inactive | HEK293 MPD ctr-1 -164.0% | TRPC6 inh conf inactive | TRPC6 act conf inactive
CC(C)C(=O)Nc1c2c(nn1-c1ccc([N+](=O)[O-])cc1)CS(=O)(=O)C2	none
CC(C)[C@H]1CN=C2N(CCNC(=O)CCC3CCCCC3)[C@H](Cc3ccc(O)cc3)CN21	none
COc1ccc(OC)c2c(C)cc(N3CCCCCC3)nc12	TRPC6 inh -6.6, TRPC4 inh -5 | TRPC4 spec 2 74% | TRPC4 spec -22% | HEK293 MPD ctr 2-1 inactive | HEK293 MPD ctr-1 -419% | TRPC6 inh conf inactive | TRPC6 act conf inactive
Cc1cc(C)n2nc(C(=O)Nc3ccc(S(=O)(=O)N(C)C)cc3)nc2n1	TRPC6 inh -5.98 | HEK293 MPD ctr-2 -247.0% | HEK293 MPD ctr 2-2 inactive | TRPC4 ctr mod -41.0% | TRPC4 ctr inh 2 36.0% | TRPC6 inh conf inactive | TRPC6 act conf inactive
CC1(C)Oc2ccc(C(=O)NC3CCCC3)cc2N(CC(=O)NC2CCCCC2)C1=O	none
CCCCCCn1cc(C(=O)O)c(=O)c2cc(F)c(N3CCN(C)CC3)cc21	TRPC6 inh -5.55 | HEK293 MPD ctr-2 -267.5% | HEK293 MPD ctr 2-2 70.0% | TRPC4 ctr mod -52.0% | TRPC4 ctr inh 2 51.5% | TRPC6 inh conf 44.0% | TRPC6 act conf inactive
COc1cc(/C=C(\C#N)c2nc3ccccc3[nH]2)cc(OC)c1O	TRPC6 act 14, TRPC6 inh -5.3 | HEK293 MPD ctr-2 612% | HEK293 MPD ctr 2-2 inactive | TRPC4 ctr mod 100% | TRPC4 ctr inh 2 58% | TRPC6 inh conf inactive | TRPC6 act conf inactive
CCOC(=O)C(CC)(CC)/C(C)=N/NC(=O)CC#N	none
O=C(COC(=O)Cc1cccc(C(F)(F)F)c1)NC1CCS(=O)(=O)C1 (stereo unspecified)	none
Cc1cccc2sc(N(CCCN(C)C)C(=O)c3ccco3)nc12	TRPC6 inh -6.78 | TRPC4 spec 2 24.0% | TRPC4 spec -19.4% | HEK293 MPD ctr 2-1 9.0% | HEK293 MPD ctr-1 inactive | TRPC6 inh conf 99.4% | TRPC6 act conf inactive
CCCCC(=O)NC(c1ccc(Cl)cc1Cl)c1ccc2cccnc2c1O (stereo unspecified)	TRPC6 inh -5.2 | HEK293 MPD ctr-2 -154% | HEK293 MPD ctr 2-2 inactive | TRPC4 ctr mod -30% | TRPC4 ctr inh 2 inactive | TRPC6 inh conf inactive | TRPC6 act conf inactive
Cc1nc(SCC(=O)c2ccccc2)c(C#N)c(-c2ccco2)c1C(=O)NCc1ccco1	TRPC6 act 14 | HEK293 MPD ctr-2 220% | HEK293 MPD ctr 2-2 inactive | TRPC4 ctr mod 16% | TRPC4 ctr inh 2 inactive | TRPC6 inh conf inactive | TRPC6 act conf 52%
